Reference: PubChem BioAssay
Calls of active or inactive are those of the source.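 The calls were made as follows, unless noted: active = current rise at least 3 SD above the untreated control mean in each of two repeat wells; inactive = the rest.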

Biological target: Potassium voltage-gated channel subfamily KQT member 2 (Rattus norvegicus) (UniProt O88943)
Assay: KCNQ2 thallium flux enhancement – KCNQ2-CHO-K1 cells, selectivity assay for KCNQ1 potentiator project (AID 493009;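 active = mean duplicate potentiation above the buffer control mean plus 5 SD of buffer wells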;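 also: assay conditions were tuned for KCNQ1 rather than KCNQ2 modulators; signal is max minus min fluorescence divided by baseline after thallium stimulus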)
Settings: FluxOR thallium flux fluorescence, at 10 µM; stronger effect = higher value, scaled: buffer 0, activator control 100

Potassium voltage-gated channel subfamily KQT member 2 (Rattus norvegicus), sequence (O88943 whole entry, looked up): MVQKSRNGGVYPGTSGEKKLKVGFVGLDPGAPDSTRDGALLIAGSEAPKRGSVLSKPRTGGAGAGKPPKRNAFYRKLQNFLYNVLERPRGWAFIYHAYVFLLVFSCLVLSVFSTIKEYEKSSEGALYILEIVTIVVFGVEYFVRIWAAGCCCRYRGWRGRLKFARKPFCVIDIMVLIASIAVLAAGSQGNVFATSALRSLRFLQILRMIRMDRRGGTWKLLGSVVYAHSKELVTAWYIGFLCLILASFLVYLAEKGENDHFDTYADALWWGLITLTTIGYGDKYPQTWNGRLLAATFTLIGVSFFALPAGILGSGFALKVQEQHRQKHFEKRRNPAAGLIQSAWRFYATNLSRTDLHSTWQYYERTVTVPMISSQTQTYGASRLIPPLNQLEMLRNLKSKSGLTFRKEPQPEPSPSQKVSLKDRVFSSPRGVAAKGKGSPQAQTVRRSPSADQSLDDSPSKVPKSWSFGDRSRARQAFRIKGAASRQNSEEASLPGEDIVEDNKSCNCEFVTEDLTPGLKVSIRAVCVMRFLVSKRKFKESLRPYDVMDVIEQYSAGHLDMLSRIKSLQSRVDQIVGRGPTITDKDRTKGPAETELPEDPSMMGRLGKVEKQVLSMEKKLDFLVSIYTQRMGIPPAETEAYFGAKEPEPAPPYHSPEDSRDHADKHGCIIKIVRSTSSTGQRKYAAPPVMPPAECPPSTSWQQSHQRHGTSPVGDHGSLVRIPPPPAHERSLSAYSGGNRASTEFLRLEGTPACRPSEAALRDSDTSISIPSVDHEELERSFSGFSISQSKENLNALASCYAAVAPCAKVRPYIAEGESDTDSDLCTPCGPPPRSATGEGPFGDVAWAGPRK

Row | SMILES | outcome | potentiation
1 | CCOc1ccc(N=Nc2ccc(O)c3ncccc23)cc1 | inactive | –
2 | COc1cccc(C(=O)NNC(=O)C(=O)Nc2ccc(C)c(Cl)c2)c1 | – | 311% (active)
3 | O=C(NC(=S)N(CCCCO)C1CCCCC1)c1sc2ccccc2c1Cl | – | 392% (active)
4 | O=C(NC(=S)N1CCc2ccccc21)c1ccccc1 | – | 366% (active)
5 | S=c1[nH]nc(-c2ccc(Cl)cc2Cl)n1-c1ccc(Cl)cc1 | – | 167% (active)
6 | CC(=O)c1ccc(N2CCN(C(=O)c3ccc(NC(=O)C4CCCO4)cc3)CC2)cc1 (stereo not drawn) | inactive | –
7 | CCc1ccc(/C=C/C(=O)C2C(=O)c3ccccc3C2=O)cc1 | – | 297% (active)
8 | Cc1ccc(-c2nc3ncccc3o2)cc1NC(=O)c1cccnc1 | inactive | –
9 | O=C(COC(=O)C1CCC(=O)N1)Nc1ccc(Oc2ccccc2)cc1 (stereo not drawn) | inactive | –
10 | Cc1ccc(C(=O)N/C(=C\c2ccc(-c3ccccc3[N+](=O)[O-])o2)C(=O)NCCCN2CCOCC2)cc1 | inactive | –
11 | COc1ccc(CCN(C)C(=O)CSc2nnc(-c3ccco3)o2)cc1OC | inactive | –
12 | Cc1sc2nc(C(C)C)nc(SCC(=O)NCc3ccco3)c2c1C | – | 280% (active)
13 | Cc1ccc(/C(O)=C/C(=O)C(=O)NC23CC4CC(CC(C4)C2)C3)cc1 | – | 367% (active)
14 | COc1ccc(CCN2CC(C(=O)Nc3ccc4c(c3)OCO4)CC2=O)cc1OC (stereo not drawn) | – | 158% (active)
15 | Fc1ccccc1/C=N/NC(=S)Nc1ccc(Cl)cc1Cl | inactive | –
16 | O=C(Nn1c(Cc2cccs2)nc2ccccc2c1=O)c1cccs1 | inactive | –
17 | COc1ccccc1NC(=O)C(=O)NNC(=O)c1ccco1 | – | 210% (active)
18 | Cc1c(N=Cc2cc(Br)cc(Br)c2O)cccc1C(=O)O | inactive | –
19 | CC(=O)NC(NC(C)=O)c1ccc(N(C)C)cc1 | inactive | –
20 | Cc1ccc(NC(=O)C(=O)NNC(=O)c2cccs2)cc1 | – | 326% (active)
21 | O=C(COC(=O)c1cc(NS(=O)(=O)c2cccs2)ccc1O)Nc1cc(Cl)ccc1Cl | inactive | –
22 | Cn1c(=O)c2c(SC3CCCC3)nc(C3CC3)nc2n(C)c1=O | inactive | –
23 | O=C(NC(=S)Nc1ccccc1)c1cccs1 | – | 142% (active)

Biological target: Potassium voltage-gated channel subfamily KQT member 1 (Homo sapiens) (UniProt P51787)
Assay: KCNQ1 activators by electrophysiology – IonWorks patch clamp, KCNQ1-CHO cells, orthogonal assay for KCNQ1 potentiator project, confirmation (AID 493184)
Settings: automated patch clamp current, at 10 µM; stronger effect = higher value
In short: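 Material: KCNQ1-expressing CHO cells; doses: 10 µM final, single point; probe or stimulus: voltage step from -90 mV holding to +40 mV, 2,000 ms; signal: automated voltage clamp, amphotericin B perforated patch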

Potassium voltage-gated channel subfamily KQT member 1 (Homo sapiens), sequence (P51787 whole entry, looked up): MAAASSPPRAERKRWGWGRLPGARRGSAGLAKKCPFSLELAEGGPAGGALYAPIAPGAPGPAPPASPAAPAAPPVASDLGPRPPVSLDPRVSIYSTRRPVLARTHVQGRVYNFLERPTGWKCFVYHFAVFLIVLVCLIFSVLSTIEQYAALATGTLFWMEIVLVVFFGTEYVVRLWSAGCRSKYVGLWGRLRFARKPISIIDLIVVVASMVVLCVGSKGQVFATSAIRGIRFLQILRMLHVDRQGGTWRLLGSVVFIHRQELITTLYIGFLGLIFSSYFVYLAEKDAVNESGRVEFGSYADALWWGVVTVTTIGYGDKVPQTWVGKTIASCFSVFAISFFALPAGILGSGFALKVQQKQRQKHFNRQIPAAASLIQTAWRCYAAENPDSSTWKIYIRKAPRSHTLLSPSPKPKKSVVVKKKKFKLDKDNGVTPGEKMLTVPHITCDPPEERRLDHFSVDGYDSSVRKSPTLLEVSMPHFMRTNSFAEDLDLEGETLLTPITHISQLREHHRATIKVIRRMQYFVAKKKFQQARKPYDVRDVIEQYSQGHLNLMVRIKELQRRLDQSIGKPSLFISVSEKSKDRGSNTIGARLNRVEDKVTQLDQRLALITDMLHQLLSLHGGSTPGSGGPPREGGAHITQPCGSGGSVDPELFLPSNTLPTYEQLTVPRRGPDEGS

Row | SMILES | outcome
24 | CC(C)c1ccc(NC(=O)C2CC(=O)N=C(N)S2)cc1 (stereo not drawn) | inactive
25 | O=C(NC(=S)Nc1nc2ccccc2s1)c1ccco1 | inactive
26 | Cc1ccc(C2=CSC3=NS(=O)(=O)CCN23)cc1 | inactive
27 | Cc1cc(Cl)ccc1OCC(=O)NNC(=O)C1CCCO1 (stereo not drawn) | inactive
28 | Cc1cccc(C(=O)NC(=S)N(C)C2CCCCC2)c1 | inactive
29 | COc1ccc(NC(=O)/C(=C/c2ccc(OC(C)=O)c(OC)c2)NC(C)=O)cc1 | inactive
30 | S=c1[nH]nc(-c2ccc(Cl)cc2)n1/N=C/C=C/c1ccco1 | inactive
31 | C=CCn1c(O)c(N=NC(=S)Nc2ccc(OC)c(Cl)c2)c2ccccc21 | inactive
32 | Cc1ccc(N=Cc2cc(Br)cc(Cl)c2O)cc1 | inactive
33 | CCCCN(CCCC)C(=S)N/N=C/c1c(C)[nH]n(-c2ccccc2)c1=O | inactive
34 | CCOc1cc(CNCCCN2CCOCC2)ccc1OCC(=O)NC(C)(C)C | inactive
35 | CCC(O)C1CCN(Cc2cn(Cc3ccccc3)nc2-c2cc3ccccc3o2)CC1 (stereo not drawn) | inactive
36 | Cc1ccc(C(=O)COC(=O)COc2ccccc2C)cc1 | inactive
37 | CCCN(Cc1ccccc1)C(=S)NC(=O)c1ccccc1[N+](=O)[O-] | inactive
38 | CC(=O)Nc1ccc(/C=N/N2C(=O)NC(C)(c3ccc(OC(F)F)cc3)C2=O)cc1 (stereo not drawn) | inactive
39 | Cc1cc(/C=C2\C(=N)N3N=C(C(C)C)SC3=NC2=O)c(C)n1Cc1ccccc1 | inactive
40 | Cc1ccc(-c2c(=O)n(O)c3ccccc3[n+]2[O-])cc1 | inactive
41 | CCOc1ccc(N=Nc2ccc(O)c3ncccc23)cc1 | inactive
42 | COc1cccc(C(=O)NNC(=O)C(=O)Nc2ccc(C)c(Cl)c2)c1 | inactive
43 | O=C(NC(=S)N(CCCCO)C1CCCCC1)c1sc2ccccc2c1Cl | inactive

Row | SMILES | outcome
44 | O=C(NC(=S)N1CCc2ccccc21)c1ccccc1 | inactive
45 | S=c1[nH]nc(-c2ccc(Cl)cc2Cl)n1-c1ccc(Cl)cc1 | inactive
46 | CC(=O)c1ccc(N2CCN(C(=O)c3ccc(NC(=O)C4CCCO4)cc3)CC2)cc1 (stereo not drawn) | inactive
47 | CCc1ccc(/C=C/C(=O)C2C(=O)c3ccccc3C2=O)cc1 | inactive
48 | Cc1ccc(-c2nc3ncccc3o2)cc1NC(=O)c1cccnc1 | inactive
49 | O=C(COC(=O)C1CCC(=O)N1)Nc1ccc(Oc2ccccc2)cc1 (stereo not drawn) | inactive
50 | Cc1ccc(C(=O)N/C(=C\c2ccc(-c3ccccc3[N+](=O)[O-])o2)C(=O)NCCCN2CCOCC2)cc1 | inactive
51 | COc1ccc(CCN(C)C(=O)CSc2nnc(-c3ccco3)o2)cc1OC | inactive
52 | Cc1sc2nc(C(C)C)nc(SCC(=O)NCc3ccco3)c2c1C | inactive
53 | Cc1ccc(/C(O)=C/C(=O)C(=O)NC23CC4CC(CC(C4)C2)C3)cc1 | inactive
54 | COc1ccc(CCN2CC(C(=O)Nc3ccc4c(c3)OCO4)CC2=O)cc1OC (stereo not drawn) | inactive
55 | Fc1ccccc1/C=N/NC(=S)Nc1ccc(Cl)cc1Cl | inactive
56 | O=C(Nn1c(Cc2cccs2)nc2ccccc2c1=O)c1cccs1 | inactive
57 | COc1ccccc1NC(=O)C(=O)NNC(=O)c1ccco1 | inactive
58 | Cc1c(N=Cc2cc(Br)cc(Br)c2O)cccc1C(=O)O | inactive
59 | CC(=O)NC(NC(C)=O)c1ccc(N(C)C)cc1 | inactive
60 | Cc1ccc(NC(=O)C(=O)NNC(=O)c2cccs2)cc1 | inactive
61 | O=C(COC(=O)c1cc(NS(=O)(=O)c2cccs2)ccc1O)Nc1cc(Cl)ccc1Cl | inactive
62 | Cn1c(=O)c2c(SC3CCCC3)nc(C3CC3)nc2n(C)c1=O | inactive
63 | O=C(NC(=S)Nc1ccccc1)c1cccs1 | inactive
